Source: PubChem BioAssay
KCNQ1 inh – inhibitors of human KCNQ1 channel, primary screen, cell-based, thallium flux, high-throughput; B-score at 10 µM; CHO-K1 KCNQ1, FluxOR thallium flux fluorescence; stronger effect = higher value; Potassium voltage-gated channel subfamily KQT member 1 (Homo sapiens), P51787; hit rate 1.3% among 310,000; AID 2642, 2010;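 active means compounds whose thallium flux B-score, printed positive for inhibition, exceeds three library SD while starting fluorescence stays within three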;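 further: channel opened by potassium depolarization with thallium stimulus after 20 min compound exposure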
KCNQ1 act – potentiators or activators of KCNQ1 channel, primary screen, cell-based, thallium flux, high-throughput. CHO-K1 KCNQ1, thallium flux FluxOR fluorescence; stronger effect = higher value. B-score at 10 µM. hit rate 0.35% among 310,000. AID 2648, 2010. Potassium voltage-gated channel subfamily KQT member 1 (Homo sapiens), P51787;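 active means fluorescence ratio B-score, a plate-corrected score, at least three library SD, with initial intensity B-score within 5 SD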
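System: Stable KCNQ1 CHO-K1 line | Incubation: 90 min dye loading and 20 min compound exposure, both at room temperature | Measure: Ratio B score | Medium: Assay buffer for compound exposure, DMSO matched across wells | Compound dosing: Single-concentration screen | Probe or stimulus: K+/Tl+ depolarizing stimulus | Measured by: Kinetic FluxOR fluorescence, 10 s baseline plus 110 s post-stimulus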
hERG rescue – hERG rescue from dofetilide block, primary screen, cell-based, CHO-hERG, FluxOR thallium flux, dofetilide IC70 | hit rate 0.51% among 310,000 | AID 1511, 2009 | activation (rescue from dofetilide block), less the hit threshold, % at 10 µM | dofetilide IC70 present;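 active means activation above the mean of controls blocked by dofetilide plus 5 SD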;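 further: thallium influx through hERG after potassium depolarization seen as dye fluorescence rise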
Kir21 inh – inhibitors of mouse Kir2.1 inward-rectifier potassium channel; HEK293-Kir2.1, FluxOR thallium flux fluorescence; stronger effect = lower value; B-score at 10 µM; hit rate 0.85% among 310,000; AID 1672, 2009;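 active means fluorescence ratio B-score at or below minus 3 SD of library scores, with starting-brightness B-score within 2 SD, cut at about -4.2 in these data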;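 further: channel flux triggered by added potassium and thallium sulfate stimulus; B-score of peak minus minimum fluorescence over baseline after thallium stimulus; more negative B-score means stronger Kir2.1 block with less thallium influx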
KCNK3 block – human KCNK3 channel inhibitors, primary screen, CHO cells, FluxOR thallium flux, B-score; Potassium channel subfamily K member 3 (Homo sapiens), O14649; FluxOR fluorescence; stronger effect = lower value; B-score at 10 µM; hit rate 0.84% among 340,000; AID 602410, 2012;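 active means B-score under library mean minus 4 SD, starting fluorescence ratio at most library mean plus 5 SD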;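 further: more negative B-score means stronger inhibition of thallium flux through KCNK3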
KCNK9 inh – KCNK9 potassium channel inhibitors, primary screen, HEK293 cells, thallium flux; hit rate 1.2% among 310,000; AID 488922, 2010; Potassium channel subfamily K member 9 (Homo sapiens), Q9NPC2; B-score at 10 µM; FluxOR thallium flux fluorescence; stronger effect = lower value;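 active means ratio B-score over 3 SD below the library mean, with starting fluorescence within 5 SD of its mean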;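 further: negative B-score means less thallium flux so channel inhibition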
KCNQ1 inh valid – KCNQ1 potassium channel inhibitors, confirmation, cell-based, Tl flux, duplicate | KCNQ1 cell line, FluxOR thallium flux fluorescence | shares compounds with KCNQ1 inh | hit rate 93% among 1,600 | inhibition, % at 10 µM;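 active means primary screen active, with duplicate mean exceeding buffer control mean plus 3 SD of buffer wells, cut at about 28% in these data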;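 further: 0% = buffer control ratio and 100% = XE991 inhibitor control ratio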
CHO KCNQ1 ctr – thallium flux effects in parental CHO cells, counter-screen for KCNQ1 inhibitor project, cell-based, Tl flux. shares compounds with KCNQ1 inh. parental CHO-K1, FluxOR thallium flux fluorescence ratio; stronger effect = lower value; zero means no signal rise above baseline. fluorescence ratio (Tl flux) at 10 µM. hit rate 21% among 1,600. AID 588366, 2011;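 active means mean of duplicate thallium-flux fluorescence ratios in parental host cells more than 5 SD below the buffer control mean, cut at about 0.38 in these data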;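 further: ratio is peak minus minimum fluorescence divided by baseline fluorescence; actives read low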
KCNQ1 APC inh – KCNQ1 channel inhibitors, confirmation, orthogonal assay, cell-based, automated electrophysiology | AID 624120, 2012 | KCNQ1-CHO cells, automated patch clamp current | hit rate 20% among 490 | calls only at 10 µM | shares compounds with KCNQ1 inh;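 active means KCNQ1 current drop exceeding 3 SD of negative control wells, seen in both duplicate runs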;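 further: steady state current during a 2 s step from -80 to +40 mV; negative values mean current inhibition and positive values mean potentiation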
KCNQ2 spec – KCNQ2 channel inhibition, selectivity assay for KCNQ1 inhibitor project, cell-based. hit rate 71% among 1,600. KCNQ2 cells, FluxOR thallium flux fluorescence. shares compounds with KCNQ1 inh. AID 651746, 2012. inhibition, % at 10 µM;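 active means mean percent inhibition of the KCNQ2 thallium signal more than 5 SD above the buffer-only control wells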;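 further: KCNQ2 expressed in CHO cells; 0% = buffer control wells and 100% = XE-991 inhibitor control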
Target sequence (O88943 whole entry, looked up): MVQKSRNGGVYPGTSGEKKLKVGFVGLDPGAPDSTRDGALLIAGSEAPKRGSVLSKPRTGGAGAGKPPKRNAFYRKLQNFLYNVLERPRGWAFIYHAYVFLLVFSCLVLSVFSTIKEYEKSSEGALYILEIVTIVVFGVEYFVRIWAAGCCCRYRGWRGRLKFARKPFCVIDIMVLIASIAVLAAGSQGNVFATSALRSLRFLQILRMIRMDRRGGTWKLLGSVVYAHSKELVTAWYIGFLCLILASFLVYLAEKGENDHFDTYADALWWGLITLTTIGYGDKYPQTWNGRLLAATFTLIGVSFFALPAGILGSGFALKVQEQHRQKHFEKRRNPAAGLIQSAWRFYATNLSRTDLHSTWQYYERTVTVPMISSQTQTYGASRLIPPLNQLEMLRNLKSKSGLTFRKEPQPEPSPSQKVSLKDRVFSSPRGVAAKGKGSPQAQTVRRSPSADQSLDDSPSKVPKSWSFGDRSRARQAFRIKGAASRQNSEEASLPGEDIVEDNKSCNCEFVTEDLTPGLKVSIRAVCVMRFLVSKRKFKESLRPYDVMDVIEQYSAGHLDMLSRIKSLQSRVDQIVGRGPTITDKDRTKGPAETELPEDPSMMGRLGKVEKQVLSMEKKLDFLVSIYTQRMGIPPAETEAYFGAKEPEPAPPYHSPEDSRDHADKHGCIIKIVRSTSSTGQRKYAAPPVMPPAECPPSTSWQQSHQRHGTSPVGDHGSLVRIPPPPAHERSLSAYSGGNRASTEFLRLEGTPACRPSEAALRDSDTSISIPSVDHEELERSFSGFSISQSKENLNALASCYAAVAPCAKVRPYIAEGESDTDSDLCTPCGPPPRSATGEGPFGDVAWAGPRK
KCNQ1-KCNE1 inh – KCNQ1/KCNE1 channel inhibition, selectivity assay for KCNQ1 inhibitor project, CHO-K1 cells, thallium flux, FluxOR | shares compounds with KCNQ1 inh | inhibition, % at 10 µM | hit rate 77% among 1,600 | FluxOR thallium flux fluorescence;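 active means mean percent inhibition of duplicate wells above the buffer-only control mean plus 3 SD of those controls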;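 further: 0% = buffer only wells and 100% = XE-991 inhibitor control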
* = called active by the depositor; i = inactive; x = not tested or not shown; + = active, no number. The list is not random: actives were taken first. Their share in the collection is about 3.7%.

SMILES	KCNQ1 inh	KCNQ1 act	hERG rescue	Kir21 inh	KCNK3 block	KCNK9 inh	KCNQ1 inh valid	CHO KCNQ1 ctr	KCNQ2 spec	KCNQ1-KCNE1 inh	others
Cc1cccc(-c2c3c(=O)n(C)c(=O)n(C)c3cn2-c2ccc(O)cc2)c1	6*	i	-15.4	0.09	i	i	76.0*	0.493	i	95.5%*
CCN1/C(=C/c2ccc3cc(C)ccc3[n+]2CC)Sc2ccccc21	17*	i	-36.9	-15.3	i	i	+	0.0355*	i	i
COc1ccc(S(=O)(=O)N2CCOCC2)cc1NC(=O)CCCOc1ccccc1	x	x	x	x	i	x	x	x	x	x
O=C(NC1CCCCC1)C(c1ccncc1)N(Cc1ccc2c(c1)OCO2)C(=O)c1cnsn1 (stereo unspecified)	7*	i	-6.6	1.74	i	i	65.0*	0.441	i	72.5%*
CSCc1cc(N(C)c2ccccc2)nc(-c2ccccc2)n1	7*	i	-5.5	-1.09	i	i	91.0*	0.444	91.0%*	98.0%*	KCNQ1 APC inh=i
Cc1cc(=O)n(CC(=O)NC2CC2)c2c1c(C)nn2-c1ccccc1	7*	i	-9.2	-1.39	i	i	79.5*	0.457	i	93.5%*
S=C(NCCc1ccccc1)Nc1cccc2cnccc12	7*	i	-15.7	0.58	i	i	29.0*	0.542	i	i
CSc1nnc(C)c(/C=C/Nc2ccc(F)cc2F)n1	i	i	-6.1	-0.89	i	i	x	x	x	x
O=S(=O)(c1cccc(Br)c1)N1CCN(c2ncnc3scc(-c4ccccc4)c23)CC1	x	x	x	x	i	x	x	x	x	x
O=C(CC1(c2ccc(Cl)cc2)C2CC3CC(C2)CC1C3)NCCO (stereo unspecified)	i	i	-10.0	0.98	i	i	x	x	x	x
Cc1ccc(-c2onc3ccc(C(=O)/C=C/N(C)C)cc23)cc1	i	i	-15.6	3.46	i	i	x	x	x	x
Cc1csc2ncnc(N3CCN(S(=O)(=O)c4cccc(C(F)(F)F)c4)CC3)c12	19*	i	-12.7	-1.31	i	i	134.0*	0.425	113.0%*	129.5%*	KCNQ1 APC inh=i
CC(C)(C)c1ccc(S(=O)(=O)N2CCC(c3nc4ccc(Cl)cc4[nH]3)CC2)cc1	10*	i	-3.5	2.08	i	i	117.0*	0.433	101.3%*	108.5%*
CC(=O)c1cccc(NC(=O)c2cc(-c3ccncc3)nc3ccccc23)c1	x	x	x	x	i	x	x	x	x	x
CCOC(=O)c1cc(CC)sc1NC(=O)COC	i	i	-5.9	-0.71	i	i	x	x	x	x
O=C(N/N=C/c1cccc(Oc2ccccc2)c1)c1cc[n+]([O-])cc1	i	i	-11.8	2.44	i	i	x	x	x	x
S=C(NCCSCc1ccc(Cl)c(Cl)c1)Nc1ccccc1	11*	i	-7.4	0.66	i	i	76.5*	0.395	79.7%*	65.0%*
C=CCOC(=O)C1=C(C)NC(C)=C(C(=O)OCC=C)C1/C=C/c1ccccc1	12*	i	-19.6	0.6	-10.6*	i	135.0*	0.387	101.0%*	126.5%*	KCNQ1 APC inh=i
COc1ccc(CSCCNC(=S)Nc2ccccc2)cc1Cl	i	i	-7.5	-2.97	i	i	x	x	x	x
CC(C)[C@H](NC(=O)C1CC(=O)N(c2ccc3c(c2)OCO3)C1)C(=O)NC1CCCC1 (stereo partly specified)	i	i	-4.5	-0.02	i	i	x	x	x	x
Cc1nn2c(NCCN3CCOCC3)c3c(nc2c1-c1ccccc1)CCCC3	7*	i	-20.1	-1.34	i	i	57.5*	0.466	81.7%*	73.0%*
COC(=O)c1ccc2c(=O)n(-c3ccccc3)c(SCN3C(=O)c4ccccc4C3=O)nc2c1	6*	i	-7.6	-0.47	i	i	87.0*	0.513	i	65.5%*
CC(=O)OCc1nc2ccccc2s1	i	i	-5.6	0.8	i	i	x	x	x	x
Cc1cc(C)cc(NC(=S)NCCSc2ccc(Cl)cc2)c1	10*	i	-11.5	-1.08	i	i	110.5*	0.432	108.0%*	112.5%*	KCNQ1 APC inh=i
CCN1C(=O)C(CC(=O)Nc2ccc(Br)cc2)N(CCCc2ccccc2)C1=S (stereo unspecified)	8*	i	-13.9	-0.01	i	i	140.0*	0.334*	114.7%*	196.0%*
CC(C)Oc1ccc(CNC(=S)Nc2ccccc2)cc1Cl	7*	i	-7.0	-0.46	i	i	50.5*	0.553	59.3%*	75.0%*
S=C(Nc1cccc(Cl)c1)NC1CCCCC1	8*	i	-11.6	-0.61	i	i	49.5*	0.549	59.7%*	61.5%*
CC(C)(C)c1csc(NC(=O)C2COc3ccccc3O2)n1 (stereo unspecified)	7*	i	-9.0	-0.2	i	i	68.5*	0.522	59.7%*	80.5%*
CN(c1ccccc1)S(=O)(=O)c1ccc(C(=O)OCC(=O)NCc2cccs2)cc1	6*	i	-11.6	-2.28	i	i	38.5*	0.469	69.3%*	i
CCOC(=O)C1=C(C)N=c2s/c(=C\c3ccc(OCC(=O)O)c(OC)c3)c(=O)n2C1c1ccc(OC)cc1 (stereo unspecified)	i	i	-0.9	1.94	i	i	x	x	x	x
